# Results from ChEMBL document CHEMBL5724801, “EUbOPEN Chemogenomics Library - Multiplex” (2024).
# Values joined by “and” are separate entries in the source; they are usually repeats but may differ in a detail not shown here. Identical values can stand only once.
# System: HEK-293T
# Experiment: Multiplex assay against HEK293T
# Format: toxicity, cell-based
# Details: human
# Method in brief: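 On a CQ1 microscope at 37°C and 5% CO2, live cells were imaged after compound addition. They had been stained at seeding with Hoechst33342, BioTracker Green Microtubule Cytoskeleton Dye, MitoTracker Red and Annexin V Alexa Fluor 680. CellPathfinder machine-learning gating assigned cells to Hoechst high-intensity objects or normal cells, normal cells to healthy, pyknosed or fragmented nuclei, and pyknosed cells to mitotic or apoptotic. Tubulin, mitochondrial-mass and membrane-permeability phenotypes are per cents of healthy-nucleus cells.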
# [1] = 12 h, 1 µM, compound concentration 1 uM
# [2] = 12 h, 10 µM, compound concentration 10 uM
# [3] = 24 h, 1 µM, compound concentration 1 uM
# [4] = 24 h, 10 µM, compound concentration 10 uM
# [5] = 48 h, 1 µM, compound concentration 1 uM
# [6] = 48 h, 10 µM, compound concentration 10 uM
structure (smiles),measurement,setting,value
Cc1cccc(F)c1C(=O)Nc1cnc(-c2cc3c(cc2Cl)OC(F)(F)O3)cn1 [ZEGOCRACTIN],Population Apoptotic (%),[1],12.35% and 6.45%
same,Population Healthy Nuclei (%),[1],42.98% and 15.89%
same,Population Hoechst High Intensity Objects (%),[1],0.27% and 0%
same,Population Membrane Permeable-Phenotype (%),[1],0% and 4.17%
same,Population Mitochondria Different-Phenotype (%),[1],33.33% and 20.83%
same,Population Mitotic Cells (%),[1],87.65% and 93.55%
same,Population Normal (%),[1],99.73% and 100%
same,Population Pyknosed Nuclei (%),[1],44.63% and 82.12%
same,Total Cell Count,[1],364 and 151
same,Population Apoptotic (%),[2],18.42% and 16.15%
same,Population Fragmented Nuclei (%),[2],2.44% and 4.03%
same,Population Healthy Nuclei (%),[2],23.41% and 8.72%
same,Population Hoechst High Intensity Objects (%),[2],2.38% and 0%
same,Population Membrane Permeable-Phenotype (%),[2],0% and 7.69%
same,Population Mitochondria Different-Phenotype (%),[2],22.92% and 30.77%
same,Population Mitotic Cells (%),[2],81.58% and 83.85%
same,Population Normal (%),[2],97.62% and 100%
same,Population Pyknosed Nuclei (%),[2],74.15% and 87.25%
same,Population Tubulin-Different-Phenotype (%),[2],37.5% and 23.08%
same,Total Cell Count,[2],210 and 149
same,Population Apoptotic (%),[3],23.62% and 14.53%
same,Population Fragmented Nuclei (%),[3],12.53% and 3.66%
same,Population Healthy Nuclei (%),[3],61.82% and 25%
same,Population Hoechst High Intensity Objects (%),[3],0.4% and 0%
same,Population Membrane Permeable-Phenotype (%),[3],2.29% and 0%
same,Population Mitochondria Different-Phenotype (%),[3],10.78% and 21.95%
same,Population Mitotic Cells (%),[3],76.38% and 85.47%
same,Population Normal (%),[3],99.6% and 100%
same,Population Pyknosed Nuclei (%),[3],25.66% and 71.34%
same,Population Tubulin-Different-Phenotype (%),[3],10.78% and 17.07%
same,Population Apoptotic (%),[4],34.16% and 33.09%
same,Population Fragmented Nuclei (%),[4],0.76% and 3.75%
same,Population Hoechst High Intensity Objects (%),[4],0.75% and 0%
same,Population Membrane Permeable-Phenotype (%),[4],0%
same,Population Mitochondria Different-Phenotype (%),[4],52.48% and 27.78%
same,Population Mitotic Cells (%),[4],65.84% and 66.91%
same,Population Normal (%),[4],99.25% and 100%
same,Population Pyknosed Nuclei (%),[4],60.98% and 85%
same,Total Cell Count,[4],266 and 160
same,Population Apoptotic (%),[5],9.86% and 16.85%
same,Population Fragmented Nuclei (%),[5],5.17% and 0.94%
same,Population Healthy Nuclei (%),[5],80.45% and 57.08%
same,Population Hoechst High Intensity Objects (%),[5],0% and 0.47%
same,Population Membrane Permeable-Phenotype (%),[5],4.53% and 2.48%
same,Population Mitochondria Different-Phenotype (%),[5],22.67% and 22.31%
same,Population Mitotic Cells (%),[5],90.14% and 83.15%
same,Population Normal (%),[5],100% and 99.53%
same,Population Pyknosed Nuclei (%),[5],14.39% and 41.98%
same,Population Apoptotic (%),[6],30.82% and 29%
same,Population Fragmented Nuclei (%),[6],1.98% and 3.11%
same,Population Healthy Nuclei (%),[6],61.88% and 34.78%
same,Population Hoechst High Intensity Objects (%),[6],0.49% and 2.42%
same,Population Membrane Permeable-Phenotype (%),[6],2% and 0%
same,Population Mitochondria Different-Phenotype (%),[6],76.4% and 44.64%
same,Population Mitotic Cells (%),[6],69.18% and 71%
same,Population Normal (%),[6],99.51% and 97.58%
same,Population Pyknosed Nuclei (%),[6],36.14% and 62.11%
same,Total Cell Count,[6],406 and 165
